mABHD4 FP: inhibits mouse alpha/beta hydrolase domain 4. inhibition, % at 8.92 µM. 370,000 tested, 0.54% active. Q8VD66. AID 720543. purified mABHD4, FP-Rh probe fluorescence polarization;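 active means inhibition exceeding the mean over every tested compound plus 3 SD, cut at about 30% in these data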
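system = mouse ABHD4 enzyme, wild type | medium = HEPES pH 7.0, NaCl, Pluronic buffer | also added = FP-Rh probe | incubation = Enzyme–compound pre-incubation 45 min, then probe 60 min, both 25 °C | technique = fluorescence polarization, excitation 525 nm, emission 598 nm, BODIPY TMR filters | controls = S159A mutant high control, sample median low control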
PRMT1 FP inh: blocks human protein arginine methyltransferase 1 | recombinant PRMT1, activity-based probe fluorescence polarization | inhibition, % at 2.79 µM | 370,000 tested, 1.3% active | AID 652257;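 active means inhibition above about 21% made by adding two undisclosed values, limit read from the data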
Target sequence (Q99873 whole entry, looked up): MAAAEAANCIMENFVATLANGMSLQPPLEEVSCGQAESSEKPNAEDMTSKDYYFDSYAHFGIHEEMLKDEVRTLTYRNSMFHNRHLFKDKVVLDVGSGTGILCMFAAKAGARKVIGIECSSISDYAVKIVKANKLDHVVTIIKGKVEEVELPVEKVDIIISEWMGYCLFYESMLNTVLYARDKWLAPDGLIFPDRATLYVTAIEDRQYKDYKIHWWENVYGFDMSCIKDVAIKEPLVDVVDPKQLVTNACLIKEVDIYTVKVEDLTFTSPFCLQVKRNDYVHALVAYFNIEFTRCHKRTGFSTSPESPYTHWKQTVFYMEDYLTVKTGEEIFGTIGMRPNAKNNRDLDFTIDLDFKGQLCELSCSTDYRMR
SIAE primary: human SIAE inhibition, primary screen; 370,000 tested, 0.69% active; Q9HAT2; inhibition, % at 9.66 µM; SIAE FP-Rh probe binding, fluorescence polarization;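 active means inhibition above a cutoff: mean of compounds within the control limits plus 3 SD of those, cut at about 17% in these data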
TCR CD3 inh: blocks the human TCR-CD3 interaction; TAMRA-labeled TCR probe fluorescence, biochemical; inhibition, % at 9.4 µM; 360,000 tested, 0.37% active; in the data active means inhibition above about 19%;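 further: recombinant mutant TCR 2C K166C tagged with TAMRA read by polarization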
HTRA1 inhibitor: blocks human HTRA1 serine peptidase; Q92743; recombinant HTRA1, FP-rhodamine activity-based probe, fluorescence polarization; inhibition, % at 5.96 µM; 340,000 tested, 0.5% active; AID 504803; in the data active means inhibition above about 36%
SIAE inh conf: human SIAE inhibition, confirmation. SIAE FP-Rh activity-based probe, fluorescence polarization. inhibition, % at 9.66 µM. 2,300 tested, 13% active. shares compounds with SIAE primary;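 active means mean inhibition of the replicates above the hit cutoff set in the primary screen, cut at about 17% in these data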;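 further: inhibitors lower polarization as more probe stays unbound to SIAE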
Numbers stand for hits; n = inactive; x = no result shown. A selection: hits, their analogues and other compounds. The true share with any hit is near 2.5%.

SMILES	mABHD4 FP	PRMT1 FP inh	SIAE primary	TCR CD3 inh	HTRA1 inhibitor	SIAE inh conf
CNc1oc(Cc2cccc3ccccc23)nc1C#N	n	n	18	n	n	n
CN(CCc1ccccn1)C(=O)c1cc2ccccn2n1	n	n	n	x	x	x
O=C(Nc1cc(S(=O)(=O)N2CCCCC2)ccc1N1CCCCC1)C1CC1	n	n	n	n	n	x
C=CCc1cccc(CNc2nc3ccccc3n2CCC)c1O	n	n	19	n	n	n
Cc1ccc(C(=O)N(C)c2nnc(-c3ccncc3)s2)cc1	n	n	n	n	n	x
CN=c1scc(C)n1/N=C/c1ccc(O)cc1	n	n	n	n	n	x
O=C(NC(=S)Nc1cccc(NC(=O)c2ccccc2)c1)c1cccc([N+](=O)[O-])c1	n	n	63	n	n	n
CCn1cnc2cc(NCc3cccs3)ccc21	n	n	21	n	n	n
COc1cccc(C(NC(C)=O)c2ccc3cccnc3c2O)c1 (stereo unspecified)	n	n	n	n	n	x
COc1ccc(N2C(=O)CC(N3CCN(c4ccc(Cl)cc4)CC3)C2=O)cc1 (stereo unspecified)	n	n	n	n	n	x
CN(C)c1ccc(C(CNS(=O)(=O)c2ccc(F)c(F)c2)c2c[nH]c3ccccc23)cc1 (stereo unspecified)	n	n	27	n	n	n
O=C(NNc1nc2ccccc2s1)c1ccc(F)cc1	n	n	n	n	n	x
COc1ccccc1NC(=S)N/N=C/c1ccc(O)cc1	n	n	19	n	n	n
CCCCn1c(N)c(N(C)C(=O)c2ccc(Br)o2)c(=O)[nH]c1=O	n	n	n	n	n	x
N#C/C(=C/c1cn(-c2ccccc2)nc1-c1cccc(S(=O)(=O)N2CCCC2)c1)C(=O)NCc1ccco1	n	n	n	n	n	x
Cc1c(C2(O)CCCCC2)[nH]c2cnccc12	n	n	23	n	n	n
O=C(Cn1c(=O)oc2cc(S(=O)(=O)N3CCCCC3)ccc21)N1CCCCC1	n	n	17	n	n	n
COc1ccc(/C=C/C(=O)NC(=S)Nc2cc([N+](=O)[O-])ccc2O)cc1OC	n	n	18	50	n	n
CCCn1c(Nc2ccccc2C)nc2ccccc21	n	n	37	n	n	n
CCCC(=O)NC(c1ccc(OC)cc1)c1ccc2cccnc2c1O (stereo unspecified)	n	n	n	n	n	x
O=S(=O)(NCC(Nc1ccc(Cl)cc1)c1ccccc1)c1ccc(Cl)cc1 (stereo unspecified)	n	n	19	n	n	n
Cc1cc(C)nc(SCc2ccc(C(=O)N/N=C/c3cccc(O)c3O)cc2)n1	n	n	43	n	n	n
O=[N+]([O-])c1ccccc1S(=O)(=O)NC1CCCCCCC1	n	n	n	n	n	x
O=C(Nc1nc(-c2ccccc2)cs1)c1cccc([N+](=O)[O-])c1	n	n	19	n	n	n
FC(F)(F)C(F)(F)c1nnc2ccc(-n3ccnc3)nn12	n	n	17	n	n	n
SMILES	mABHD4 FP	PRMT1 FP inh	SIAE primary	TCR CD3 inh	HTRA1 inhibitor	SIAE inh conf
CN(c1ccccc1)S(=O)(=O)c1cccc(C(=O)NCCc2ccc(O)c(O)c2)c1	n	n	17	n	n	n
CC(=O)Nc1ccc(NC(=O)C(C)OC(=O)COc2ccc(Nc3ccccc3)cc2)cc1 (stereo unspecified)	n	n	23	n	n	n
Nc1ccc2nc(-c3ccc(-c4nc5ccc(N)cc5[nH]4)cc3)[nH]c2c1	n	n	17	n	x	26
O=C(Nc1cc(S(=O)(=O)N2CCOCC2)ccc1N1CCCCC1)c1cc(-c2ccccn2)nc2ccccc12	n	n	18	n	n	n
Cc1occc1-c1nnc(SCC(=O)Nc2ccncc2)n1-c1ccccc1	n	n	n	x	x	x
CCCCOc1ccc(CN2CCCCC2)cc1	n	n	n	n	n	x
CC(C(=O)NC1CCCC1)n1c(-c2ccccn2)nc2ccccc21 (stereo unspecified)	n	n	n	n	x	x
O=C(Nc1ccc2c(c1)CCCN2C(=O)c1cccs1)c1c(F)cccc1Cl	n	n	n	n	n	x
COc1ccccc1NC(=O)Nc1ccc(NC(=O)c2ccccc2O)cc1	n	n	51	n	n	26
COc1cccc(NC(=O)CN2CCc3ccccc3C2)c1	n	n	n	n	n	x
Cc1ccc(C(=O)NCC(=O)Nc2ccc(Cl)cc2)s1	n	n	n	n	n	x
CC(C)CNc1ncnc2[nH]ncc12	n	n	n	n	n	x
O=C(CCc1ccccc1)NC1(Cc2ccccc2)CCN(CCCc2ccccc2)C1=O (stereo unspecified)	n	n	n	n	n	x
CC(C)Cc1nnc(NC(=O)CCC(=O)NCc2ccccc2Cl)s1	n	n	18	n	n	n
CC(=O)c1ccn(S(=O)(=O)c2ccccc2)c1	n	n	n	n	n	x
COc1cc(NC(=O)CN2c3cccc4cccc(c34)S2(=O)=O)cc(OC)c1OC	n	n	29	n	n	n
Cc1ccc(S(=O)(=O)Cc2ccc(C(=O)N3CCN(c4cccc(C)c4C)CC3)o2)cc1	n	n	n	n	n	x
COc1ccc(-c2c(Cc3ccccc3)nc(NC(=O)c3ccccc3F)n2C)cc1	n	n	41	x	x	n
COc1cccc(/C=C2\SC(=S)N(CCCC(=O)N3CCCC3)C2=O)c1	n	n	n	n	n	x
Cc1cc(SCC(=O)c2cc(C)n(C)c2C)nc2ccccc12	n	n	n	n	n	x
CCc1ccc(/C=C2/SC(N3CCOCC3)=NC2=O)cc1	n	n	18	n	n	n
Cc1cccc(NC(=O)CN2CCN(C(=O)C(C)Oc3ccc(C#N)cc3)CC2)c1C (stereo unspecified)	n	n	20	n	n	n
C[C@H](NC(=O)CCCn1nnc2ccccc2c1=O)C(=O)O	n	n	17	n	n	n
O=c1oc2ccccc2cc1-c1nc2ccccc2o1	n	n	n	n	n	x
Cn1c(=O)c2c(-c3ccccc3)n(-c3cccc(O)c3)cc2n(C)c1=O	n	n	n	n	x	x
SMILES	mABHD4 FP	PRMT1 FP inh	SIAE primary	TCR CD3 inh	HTRA1 inhibitor	SIAE inh conf
COc1ccc(C2=NN(c3ccccc3)C(=O)/C2=C\c2ccc(O)c(OC)c2)cc1	n	n	19	n	n	n
CCCCc1ccc(NC(=S)Nc2ccc(Nc3ccc(OC)cc3)cc2)cc1	n	n	27	n	n	n
CC(C)(C)S(=O)(=O)N1Cc2cc(CO)ccc2[C@H]1CCO	n	n	n	n	x	x
CN1N=C(C(=O)N=c2sc3ccccc3n2C)CCC1=O	n	n	n	n	n	x
O=C(CSc1ccc(Cl)cc1)NC1=NN(c2ccccc2)C(=O)C1	n	n	25	n	n	n
C[C@H](NC(=O)[C@@H]1CCCN1C(=O)OC(C)(C)C)c1ccccc1	n	n	n	n	x	x

Screening data deposited in PubChem BioAssay by The Scripps Research Institute Molecular Screening Center.
